Broadly, the MIC50 is an inhibitory concentration at the 50% level, which refers to growth in some studies and to a panel of isolates in others. For orientation: MIC80 means the lowest concentration that inhibits either 80% of growth or 80% of the strains tested, depending on the study. As a reminder, the MIC is the least concentration at which growth counts as inhibited. The low end stands for a more susceptible organism, the high end for a less susceptible organism.

Type in all cases: functional
For assay [1], the system named is Pseudomonas aeruginosa. In words: Potentiation of moxifloxacin-induced antibacterial activity against MDR/XDR Pseudomonas aeruginosa isolate PA259-96918 harboring GyrA T83I mutant assessed as fold reduction in moxifloxacin MIC at 7.5 uM incubated for 18 hrs by broth microdilution method. In short, it runs like this:
(§1)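 CLSI broth microdilution. Overnight cultures were set to 0.5 McFarland in saline, diluted 1:50 in Mueller-Hinton broth to a final 5 × 10^5 CFU/mL, and incubated 18 h at 37 °C against 2-fold antibiotic dilutions. A fixed adjuvant level was present throughout. MIC = lowest concentration with no visible turbidity, confirmed at 590 nm. Potentiation = fold drop in antibiotic MIC versus antibiotic alone.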

Assay [2] relates to Pseudomonas aeruginosa. Put plainly: Potentiation of minocycline-induced antibacterial activity against MDR/XDR Pseudomonas aeruginosa isolate PA264-104354 harboring GyrA T83I mutant assessed as fold reduction in minocycline MIC at 7.5 uM incubated for 18 hrs by broth microdilution method.
Assay [3] relates to Acinetobacter baumannii. In words: Synergistic antibacterial activity against multidrug-resistant Acinetobacter baumannii 110193 assessed as fractional inhibitory concentration index in presence of minocycline incubated for 18 hrs by broth dilution method.
Assay [4] has as its system Pseudomonas aeruginosa. Put plainly: Potentiation of rifampicin-induced antibacterial activity against MDR/XDR Pseudomonas aeruginosa isolate 100036 harboring GyrA T83I mutant assessed as fold reduction in rifampicin MIC at 7.5 uM incubated for 18 hrs by broth microdilution method. The gist of the method:
as §1

The test system of assay [5] is Pseudomonas aeruginosa. Put plainly: Potentiation of minocycline-induced antimicrobial activity against MDR/XDR Pseudomonas aeruginosa isolate PA260-97103 harboring GyrA Thr83Ile mutant assessed as minocycline MIC50 incubated for 18 hrs by broth microdilution method (reference value: 16 microg/ml). Conditions: isolate PA260-97103, 18 h.
Assay [6] has as its system Pseudomonas aeruginosa. Put plainly: Potentiation of rifampicin-induced antimicrobial activity against MDR/XDR Pseudomonas aeruginosa isolate PA260-97103 harboring GyrA Thr83Ile mutant assessed as rifampicin MIC80 incubated for 18 hrs by broth microdilution method (reference value: 16 microg/ml). The note with it: isolate PA260-97103, 18 h.
Assay [7] has as its system Pseudomonas aeruginosa. In words: Potentiation of minocycline-induced antimicrobial activity against MDR/XDR Pseudomonas aeruginosa isolate 101243 devoid of GyrA Thr83Ile mutant assessed as minocycline MIC80 incubated for 18 hrs by broth microdilution method (reference value: 32 microg/ml). Conditions: isolate 101243, 18 h.
Assay [8] concerns Pseudomonas aeruginosa. Put plainly: Potentiation of moxifloxacin-induced antibacterial activity against MDR/XDR Pseudomonas aeruginosa isolate PA264-104354 harboring GyrA T83I mutant assessed as fold reduction in moxifloxacin MIC at 7.5 uM incubated for 18 hrs by broth microdilution method. The gist of the method:
as §1
In general terms: Dilution methods test growth across graded concentrations, often in twofold steps.

The subject of assay [9] is Pseudomonas aeruginosa. In words: Potentiation of minocycline-induced antimicrobial activity against MDR/XDR Pseudomonas aeruginosa isolate 101885 harboring GyrA Thr83Ile mutant assessed as minocycline MIC50 incubated for 18 hrs by broth microdilution method (reference value: 16 microg/ml). The note with it: isolate 101885, 18 h.
Assay [10] deals with Pseudomonas aeruginosa. Put plainly: Potentiation of rifampicin-induced antibacterial activity against MDR/XDR Pseudomonas aeruginosa isolate 101885 harboring GyrA T83I mutant assessed as fold reduction in rifampicin MIC at 7.5 uM incubated for 18 hrs by broth microdilution method. The gist of the method:
as §1

The test system of assay [11] is Pseudomonas aeruginosa. In words: Potentiation of rifampicin-induced antibacterial activity against wild type Pseudomonas aeruginosa PAO1 assessed as fold reduction in rifampicin MIC at 7.5 uM incubated for 18 hrs by broth microdilution method. In short, it runs like this: as §1
For assay [12], the system named is Acinetobacter baumannii. In words: Synergistic antibacterial activity against multidrug-resistant Acinetobacter baumannii AB030 assessed as fractional inhibitory concentration index in presence of rifampicin incubated for 18 hrs by broth dilution method.
The subject of assay [13] is Pseudomonas aeruginosa. In words: Potentiation of ciprofloxacin-induced antibacterial activity against MDR/XDR Pseudomonas aeruginosa isolate 101885 harboring GyrA T83I mutant assessed as fold reduction in ciprofloxacin MIC at 9 uM incubated for 18 hrs by broth microdilution method.
The subject of assay [14] is Pseudomonas aeruginosa. In words: Potentiation of moxifloxacin-induced antibacterial activity against MDR/XDR Pseudomonas aeruginosa isolate PA260-97103 harboring GyrA T83I mutant assessed as fold reduction in moxifloxacin MIC at 9 uM incubated for 18 hrs by broth microdilution method. In short, it runs like this: as §1
In assay [15] the test system is Pseudomonas aeruginosa. Put plainly: Potentiation of minocycline-induced antibacterial activity against MDR/XDR Pseudomonas aeruginosa isolate PA260-97103 harboring GyrA T83I mutant assessed as fold reduction in minocycline MIC at 9 uM incubated for 18 hrs by broth microdilution method.
In the next assay the test system is Klebsiella pneumoniae. In words: Potentiation of rifampicin-induced antibacterial activity against Klebsiella pneumoniae 113250 assessed as fold reduction in rifampicin MIC at 4.1 uM incubated for 18 hrs by broth dilution method. The gist of the method:
(§2)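 Antibiotic MIC determined by CLSI broth microdilution (MHB, 5 × 10^5 CFU/mL, 18 h, 37 °C), once alone and once with a fixed concentration of the adjuvant. Potentiation is the ratio of the antibiotic MIC alone to its MIC in the presence of the adjuvant.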

Assay [16] relates to Pseudomonas aeruginosa. In words: Antimicrobial activity against XDR Pseudomonas aeruginosa isolate PA264 infected in Galleria mellonella larvae assessed as survival rate at 75 mg/kg co-administered with 75 mg/kg rifampicin at 2 hrs post-inoculation measured after 18 hrs relative to control. In short, it runs like this: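 G. mellonella larvae were injected with ~5 CFU of P. aeruginosa PA264 (10 µL of 5 × 10^2 CFU/mL in PBS) and held 2 h at 37 °C. A single 10 µL injection followed: monotherapy or rifampicin + compound (25+25, 50+50 or 75+75 mg/kg), with PBS as control. Larvae kept at 37 °C were scored every 6 h to 24 h; dead = no response to touch. n = 30 (two runs of 15); Kaplan-Meier.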

Assay [17] concerns Pseudomonas aeruginosa. In words: Potentiation of minocycline-induced antibacterial activity against wild type Pseudomonas aeruginosa PAO1 assessed as fold reduction in minocycline MIC at 4.1 uM incubated for 18 hrs by broth microdilution method. In short, it runs like this: as §2
Assay [18] concerns Acinetobacter baumannii. Put plainly: Synergistic antibacterial activity against multidrug-resistant Acinetobacter baumannii ATCC 17978 assessed as fractional inhibitory concentration index in presence of minocycline incubated for 18 hrs by broth dilution method.
In assay [19] the test system is Escherichia coli. In words: Synergistic antibacterial activity against Escherichia coli 107115 assessed as fractional inhibitory concentration index in presence of minocycline incubated for 18 hrs by broth dilution method. In short, it runs like this:
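Checkerboard titration of the adjuvant against the antibiotic, run under the CLSI microdilution conditions (MHB, 5 × 10^5 CFU/mL, 18 h, 37 °C). Each agent's FIC is its MIC in combination divided by its MIC alone; FICI is the sum of the two FICs. FICI ≤0.5 was read as synergy, >0.5–4.0 as no interaction, and >4.0 as antagonism.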

Assay [20] deals with Escherichia coli. In words: Antimicrobial activity against Escherichia coli ATCC 25922 incubated for 18 hrs by broth dilution method. Conditions: ATCC 25922, 18 h. The gist of the method:
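CLSI broth microdilution. Overnight cultures were adjusted to 0.5 McFarland in saline, diluted 1:50 in Mueller-Hinton broth, and inoculated at a final 5 × 10^5 CFU/mL. Compounds were tested as 2-fold serial dilutions and incubated 18 h at 37 °C. MIC was the lowest concentration with no visible turbidity, confirmed by absorbance at 590 nm.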

Assay [21] relates to Escherichia coli. In words: Potentiation of rifampicin-induced antibacterial activity against Escherichia coli 107115 assessed as fold reduction in rifampicin MIC at 4.1 uM incubated for 18 hrs by broth dilution method. In short, it runs like this:
as §2

Structures are written as SMILES. Some results are limits rather than exact numbers.

As to `COc1c(N2C[C@@H]3CCCN(CCCCCCCCCCCCO[C@@H]4[C@@H](O)[C@H](N)C[C@H](N)[C@H]4O[C@H]4O[C@H](CN)[C@@H](O)C[C@H]4N)[C@@H]3C2)c(F)cc2c(=O)c(C(=O)O)cn(C3CC3)c12.Cl.Cl.Cl.Cl.Cl`, the “fold change (FC)” value was 16 in the assay with Pseudomonas aeruginosa [1]; 64 in the assay on Pseudomonas aeruginosa [2]; 256 in the assay with Pseudomonas aeruginosa [4]; 16 in the assay on Pseudomonas aeruginosa [8]; 128 in the assay on Pseudomonas aeruginosa [10]; “>=256” in the assay on Pseudomonas aeruginosa [11]. Also, the “fractional inhibitory concentration index (FICI)” value was over 1 in the assay with Acinetobacter baumannii [3] and 0.031 - 0.281 in the assay with Acinetobacter baumannii [12]. The MIC50 in the assay on Pseudomonas aeruginosa [5] and in the assay with Pseudomonas aeruginosa [9] was 0.5 µg/mL throughout. Also, the MIC80 in the assay on Pseudomonas aeruginosa [6] worked out at 0.13 µg/mL; in the assay with Pseudomonas aeruginosa [7], 1 µg/mL.

Turning to `Cl.Cl.Cl.Cl.Cl.Cl.NC[C@H]1O[C@H](O[C@H]2[C@H](OCCCCCCCCCCN3CCN(Cc4cccc5ccccc45)CC3)[C@@H](O)[C@H](N)C[C@@H]2N)[C@H](N)C[C@@H]1O`, the figures for the “fold change (FC)” value with Pseudomonas aeruginosa [13], in the assay with Pseudomonas aeruginosa [14] and in the assay on Pseudomonas aeruginosa [15] were 8, 128 and 64, respectively.

As to `Cl.Cl.Cl.Cl.Cl.NC[C@H]1O[C@H](O[C@H]2[C@H](OCCCCCCCCCCCCN3CCN(c4cc5c(cc4F)c(=O)c(C(=O)O)cn5C4CC4)CC3)[C@@H](O)[C@H](N)C[C@@H]2N)[C@H](N)C[C@@H]1O`, the “fold change (FC)” value in the assay on Klebsiella pneumoniae is reported as 128; in the assay on Pseudomonas aeruginosa [17], 32; in the assay on Escherichia coli [21] it was “>=256”. Also, the survival at 75 mg/kg with Pseudomonas aeruginosa [16] stood at 87%. The “fractional inhibitory concentration index (FICI)” value in the assay with Acinetobacter baumannii [18] is recorded as 0.52; in the assay with Escherichia coli [19], 0.133. In the assay with Escherichia coli [20], this molecule yielded an MIC of 8 µg/mL.

The values are drawn from ChEMBL document CHEMBL4354800, “Amphiphilic nebramine-based hybrids Rescue legacy antibiotics from intrinsic resistance in multidrug-resistant Gram-negative bacilli” (Eur J Med Chem, 2019).
